Data set [1] relates to Human alphaherpesvirus 1. Nature of the data set: Antiviral activity against HSV1 KOS infected in HEL assessed as reduction in virus-induce cytopathicity. The note with it: Human alphaherpesvirus 1, KOS. The format is functional, organism-based. Background: Damage to the host cells serves as the signal in cytopathic effect assays.
For data set [2], the system named is Human betaherpesvirus 5. Nature of the data set: Antiviral activity against Human cytomegalovirus Davis infected in HEL assessed as reduction in virus-induce cytopathicity. The format is functional, organism-based. The note with it: Human betaherpesvirus 5, Davis.
Data set [3] is described as follows: Cytotoxicity against HEL assessed as change in cell morphology. The note with it: human, HEL cells. The format is cell-based. In short, it runs like this:
(§1)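 Microscopic inspection of cultures exposed to test compounds. MCC is the minimum compound concentration causing a microscopically detectable alteration of cell morphology.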

Data set [4] has as its system Human alphaherpesvirus 3. Description: Antiviral activity against acyclovir-resistant VZV 07/1 infected in HEL assessed as reduction in virus-induce cytopathicity. To be noted: Human alphaherpesvirus 3, 07/1.
A further data set concerns Human alphaherpesvirus 2. Description: Antiviral activity against […] infected in HEL assessed as reduction in virus-induce cytopathicity. The format is functional, organism-based. The note with it: Human alphaherpesvirus 2, strain G.
The test system of the next data set is Vaccinia virus. Nature of the data set: Antiviral activity against Vaccinia virus infected in HEL assessed as reduction in virus-induce cytopathicity. The format is functional, organism-based. The note with it: Orthopoxvirus vaccinia.
In data set [5] the test system is Human alphaherpesvirus 1. Nature of the data set: Antiviral activity against acyclovir-resistant HSV1 KOS infected in HEL assessed as reduction in virus-induce cytopathicity. The format is functional, organism-based. To be noted: Human alphaherpesvirus 1, KOS.
Data set [6] relates to Human alphaherpesvirus 3. Description: Antiviral activity against acyclovir-resistant VZV OKA infected in HEL assessed as reduction in virus-induce cytopathicity. To be noted: Human alphaherpesvirus 3, OKA.
Data set [7] is described as follows: Cytotoxicity against HEL. It counts as cell-based. To be noted: human, HEL cells. The gist of the method:
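HEL cells were seeded at 5 × 10³ cells/well and allowed to proliferate for 24 h, then given medium with graded compound concentrations. After 3 days at 37 °C, cells were counted with a Coulter counter. CC50 (μM) is the concentration halving proliferation relative to untreated controls, estimated from plots of cell number (% of control) against concentration.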

The test system of data set [8] is Human betaherpesvirus 5. Nature of the data set: Antiviral activity against Human cytomegalovirus AD169 infected in HEL assessed as reduction in virus-induce cytopathicity. The format is functional, organism-based. The note with it: Human betaherpesvirus 5, AD169.
Data set [9] can be described thus: Cytotoxicity against human HSB2 cells assessed as change in cell morphology. It counts as cell-based, CCRF-HSB-2. In short, it runs like this:
as §1

Another data set concerns Human betaherpesvirus 6. Nature of the data set: Antiviral activity against Human herpesvirus 6 infected in HEL assessed as reduction in virus-induce cytopathicity. It counts as functional, organism-based.

For `Nc1nc(N)c2ncn(C[C@H]3COP(=O)(OCC(F)(F)F)CO3)c2n1` (some centres not stated), the EC50 amounted to 6.57 µM in the data set on Human alphaherpesvirus 1 [1]; 24.4 µM in the data set with Human betaherpesvirus 5 [2]; 0.17 µM in the data set on Human alphaherpesvirus 3 [4]; 1.91 µM in the data set with Human alphaherpesvirus 2; 2.08 µM in the data set with Vaccinia virus; 4.78 µM with Human alphaherpesvirus 1 [5]. Moreover, the results for the EC50 with Human alphaherpesvirus 3 [6], with Human betaherpesvirus 5 [8] and with Human betaherpesvirus 6 were 0.62 µM, 19.1 µM and 177 µM, respectively. In addition, the MCC in data set [3] and in [9] was over 239 µM in each case. In [7], this compound came in with a CC50 of at least 219 µM.
As to `CC(C)(C)C(=O)OCOP1(=O)CO[C@@H](Cn2cnc3c(N)nc(N)nc32)CO1` (some centres not stated), the EC50 amounted to 2.22 µM with Human alphaherpesvirus 1 [1]; 6.8 µM with Human betaherpesvirus 5 [2]; 0.093 µM in the data set on Human alphaherpesvirus 3 [4]; 1.34 µM in the data set with Human alphaherpesvirus 2; 0.183 µM in the data set with Vaccinia virus; 2.41 µM in the data set with Human alphaherpesvirus 1 [5]. In addition, the EC50 in the data set on Human alphaherpesvirus 3 [6] came out at 0.3 µM; in the data set on Human betaherpesvirus 5 [8], 6.94 µM; in the data set with Human betaherpesvirus 6, 7.63 µM. The MCC in data set [3] was at least 231 µM; in data set [9] it was 62.5 µM. The half-maximal cytotoxic concentration (CC50) in [7] was at least 201 µM.
With `CC(C)(C)C(=O)OCOP(=O)(O)CO[C@H](CO)Cn1cnc2c(N)nc(N)nc21`, the EC50 in the data set on Human alphaherpesvirus 1 [1] is 2.76 µM; in the data set with Human betaherpesvirus 5 [2], 11.6 µM; in the data set with Human alphaherpesvirus 3 [4], 0.34 µM; in the data set with Human alphaherpesvirus 2 it was 3.15 µM; with Vaccinia virus it was 1.63 µM; with Human alphaherpesvirus 1 [5], 2.95 µM. Moreover, the concentration for a half-maximal effect (EC50) with Human alphaherpesvirus 3 [6] was 0.79 µM; with Human betaherpesvirus 5 [8], 12.9 µM; in the data set on Human betaherpesvirus 6, 30.6 µM. In addition, the MCC is over 227 µM in [3] and 227 µM in [9]. The same compound yielded a CC50 in data set [7] of at least 227 µM.
With `CC(C)OC(=O)[C@@H](CO[P@]1(=O)CO[C@@H](Cn2cnc3c(N)nc(N)nc32)CO1)NC(=O)[C@@H](N)C(C)C`, the EC50 in the data set on Human alphaherpesvirus 1 [1] was found to be 5.58 µM; with Human betaherpesvirus 5 [2] it was 7.1 µM; in the data set with Human alphaherpesvirus 3 [4], 0.2 µM; in the data set with Human alphaherpesvirus 2 it was 2.3 µM; in the data set with Vaccinia virus, 2.02 µM; with Human alphaherpesvirus 1 [5] it was 3.52 µM. In addition, the concentration giving a half-maximal response (EC50) is 0.73 µM with Human alphaherpesvirus 3 [6], 12 µM with Human betaherpesvirus 5 [8] and over 177 µM with Human betaherpesvirus 6. For the same compound, the MCC was at least 177 µM in data set [3] and 177 µM in data set [9]. In [7], the 50% cytotoxic concentration (CC50) came to 159 µM.
With `CC(C)(C)C(=O)OCO[P@]1(=O)CO[C@@H](Cn2cnc3c(N)nc(N)nc32)CO1`, the EC50 is 1.83 µM in the data set with Human alphaherpesvirus 1 [1]; 15.5 µM in the data set on Human betaherpesvirus 5 [2]; 0.16 µM in the data set on Human alphaherpesvirus 3 [4]; 1.78 µM in the data set on Human alphaherpesvirus 2; 0.37 µM with Vaccinia virus; 3.33 µM with Human alphaherpesvirus 1 [5]. Moreover, the EC50 was determined as 0.72 µM in the data set on Human alphaherpesvirus 3 [6], 14 µM in the data set on Human betaherpesvirus 5 [8] and 14.6 µM in the data set with Human betaherpesvirus 6. Moreover, the MCC in data set [3] was at least 231 µM; in data set [9], 64.7 µM. Besides, the CC50 in data set [7] was over 222 µM.
Regarding `CCCCCCCCCCCCCCCCCCOCCO[P@@]1(=O)CO[C@@H](Cn2cnc3c(N)nc(N)nc32)CO1`, the EC50 with Human alphaherpesvirus 1 [1] was found to be 0.013 µM; in the data set on Human betaherpesvirus 5 [2], 0.008 µM; in the data set on Human alphaherpesvirus 3 [4], 0.0007 µM; with Human alphaherpesvirus 2, 0.011 µM; in the data set with Vaccinia virus it was 0.005 µM; in the data set with Human alphaherpesvirus 1 [5], 0.007 µM. The figures for the EC50 in the data set on Human alphaherpesvirus 3 [6], in the data set with Human betaherpesvirus 5 [8] and in the data set on Human betaherpesvirus 6 were 0.0047 µM, 0.027 µM and over 42 µM, respectively. Moreover, the values for the MCC in [3] and in data set [9] were 6.7 µM and 0.5 µM, respectively. For the same compound, the midpoint of cytotoxicity in data set [7], the CC50, lay at 15.1 µM.

As usually defined, the EC50 is the concentration that produces a half-maximal response. A word on the CC50: it is the concentration that lowers cell viability or growth by half. Low values mean harm at low concentration, high ones better tolerance by the cells.
